Experimental data: ChEMBL document CHEMBL3351316, “Scaffold hopping approach on the route to selective tankyrase inhibitors” (Eur J Med Chem, 2014)

Experiments:
[1] = target: Poly [ADP-ribose] polymerase 2 (Homo sapiens) (UniProt Q9UGN5); test: Inhibition of human recombinant PARP2 incubated for 1 hr using histone substrate at 1 uM by luminescence based assay
How it was run: (§1)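 Recombinant PARP enzyme reactions were run in duplicate for 1 h at rt on histone-coated plates in Tris·HCl pH 8.0 buffer with NAD+, biotinylated NAD+ and activated DNA. Detection used streptavidin-HRP for 30 min at rt, then a chemiluminescent developer. % inhibition = 100 − % activity, scaled between the no-compound (100%) and no-enzyme (0%) signals.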

[2] = Lipophilicity, log D of the compound at pH 7.4; assay type: physicochemical; conditions: buffer
[3] = target: Protein mono-ADP-ribosyltransferase PARP14 (Homo sapiens) (UniProt Q460N5); test: Inhibition of human recombinant PARP14 at 100 uM incubated for 1 hr using NAD+, biotinylated NAD+ and activated DNA by luminescence based assay; how it was run: as §1
Sequence of Protein mono-ADP-ribosyltransferase PARP14 (Homo sapiens) (Q460N5 whole entry): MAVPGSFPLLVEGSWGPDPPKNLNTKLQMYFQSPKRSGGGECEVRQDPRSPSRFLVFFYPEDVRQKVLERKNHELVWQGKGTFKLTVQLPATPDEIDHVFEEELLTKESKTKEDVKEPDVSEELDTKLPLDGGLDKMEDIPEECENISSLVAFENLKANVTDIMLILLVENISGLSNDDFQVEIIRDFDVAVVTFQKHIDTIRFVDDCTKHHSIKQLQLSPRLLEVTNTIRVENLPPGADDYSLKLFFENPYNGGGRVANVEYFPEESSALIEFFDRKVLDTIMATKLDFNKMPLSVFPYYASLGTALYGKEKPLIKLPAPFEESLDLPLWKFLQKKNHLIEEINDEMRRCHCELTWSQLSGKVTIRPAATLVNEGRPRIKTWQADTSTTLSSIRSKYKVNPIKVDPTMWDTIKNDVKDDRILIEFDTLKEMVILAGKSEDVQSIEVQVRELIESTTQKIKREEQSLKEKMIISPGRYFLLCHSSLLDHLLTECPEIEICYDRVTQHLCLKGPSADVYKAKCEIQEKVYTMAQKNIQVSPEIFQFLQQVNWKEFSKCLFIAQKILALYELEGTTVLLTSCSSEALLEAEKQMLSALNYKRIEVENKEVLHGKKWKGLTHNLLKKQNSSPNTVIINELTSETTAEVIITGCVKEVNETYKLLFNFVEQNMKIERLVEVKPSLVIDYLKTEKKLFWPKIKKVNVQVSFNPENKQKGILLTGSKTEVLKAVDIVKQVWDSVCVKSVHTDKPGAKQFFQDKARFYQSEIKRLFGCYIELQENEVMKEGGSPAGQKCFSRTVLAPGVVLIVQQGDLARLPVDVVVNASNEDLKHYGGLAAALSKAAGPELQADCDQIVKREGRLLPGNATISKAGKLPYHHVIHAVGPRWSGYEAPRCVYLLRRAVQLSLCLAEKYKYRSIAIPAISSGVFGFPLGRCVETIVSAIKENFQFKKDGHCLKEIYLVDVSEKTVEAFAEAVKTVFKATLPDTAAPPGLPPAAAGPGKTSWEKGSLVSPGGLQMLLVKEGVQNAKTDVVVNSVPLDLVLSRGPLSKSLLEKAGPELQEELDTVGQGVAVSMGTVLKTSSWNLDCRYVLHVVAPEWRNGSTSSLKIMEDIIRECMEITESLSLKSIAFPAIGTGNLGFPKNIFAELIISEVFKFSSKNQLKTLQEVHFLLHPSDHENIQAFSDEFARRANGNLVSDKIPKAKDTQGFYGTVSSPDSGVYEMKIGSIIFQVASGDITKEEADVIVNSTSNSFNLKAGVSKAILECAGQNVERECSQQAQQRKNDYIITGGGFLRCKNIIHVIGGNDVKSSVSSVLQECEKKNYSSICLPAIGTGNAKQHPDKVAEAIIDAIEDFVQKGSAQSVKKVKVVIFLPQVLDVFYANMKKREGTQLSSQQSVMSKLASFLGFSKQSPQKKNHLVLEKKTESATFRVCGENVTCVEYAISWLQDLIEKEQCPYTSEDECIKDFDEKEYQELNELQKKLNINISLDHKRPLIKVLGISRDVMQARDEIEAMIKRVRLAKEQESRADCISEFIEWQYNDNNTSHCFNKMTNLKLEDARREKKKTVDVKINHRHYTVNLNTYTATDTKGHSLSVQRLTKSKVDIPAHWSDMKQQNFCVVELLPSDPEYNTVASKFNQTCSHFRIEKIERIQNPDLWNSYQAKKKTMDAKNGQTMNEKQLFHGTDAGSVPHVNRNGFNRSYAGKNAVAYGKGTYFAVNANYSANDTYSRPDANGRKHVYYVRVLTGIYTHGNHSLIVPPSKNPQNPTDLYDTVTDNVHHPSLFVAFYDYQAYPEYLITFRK

[4] = target: Poly [ADP-ribose] polymerase 2 (Homo sapiens) (UniProt Q9UGN5); test: Inhibition of human recombinant PARP2 incubated for 1 hr using histone substrate at 10 uM by luminescence based assay; how it was run: as §1
[5] = target: T1, Poly [ADP-ribose] polymerase tankyrase-1 (Homo sapiens, UniProt O95271); test: Inhibition of GST-tagged human recombinant TNKS1 incubated for 1 hr using NAD+, biotinylated NAD+ and activated DNA by luminescence based assay
T1 sequence (O95271 whole entry): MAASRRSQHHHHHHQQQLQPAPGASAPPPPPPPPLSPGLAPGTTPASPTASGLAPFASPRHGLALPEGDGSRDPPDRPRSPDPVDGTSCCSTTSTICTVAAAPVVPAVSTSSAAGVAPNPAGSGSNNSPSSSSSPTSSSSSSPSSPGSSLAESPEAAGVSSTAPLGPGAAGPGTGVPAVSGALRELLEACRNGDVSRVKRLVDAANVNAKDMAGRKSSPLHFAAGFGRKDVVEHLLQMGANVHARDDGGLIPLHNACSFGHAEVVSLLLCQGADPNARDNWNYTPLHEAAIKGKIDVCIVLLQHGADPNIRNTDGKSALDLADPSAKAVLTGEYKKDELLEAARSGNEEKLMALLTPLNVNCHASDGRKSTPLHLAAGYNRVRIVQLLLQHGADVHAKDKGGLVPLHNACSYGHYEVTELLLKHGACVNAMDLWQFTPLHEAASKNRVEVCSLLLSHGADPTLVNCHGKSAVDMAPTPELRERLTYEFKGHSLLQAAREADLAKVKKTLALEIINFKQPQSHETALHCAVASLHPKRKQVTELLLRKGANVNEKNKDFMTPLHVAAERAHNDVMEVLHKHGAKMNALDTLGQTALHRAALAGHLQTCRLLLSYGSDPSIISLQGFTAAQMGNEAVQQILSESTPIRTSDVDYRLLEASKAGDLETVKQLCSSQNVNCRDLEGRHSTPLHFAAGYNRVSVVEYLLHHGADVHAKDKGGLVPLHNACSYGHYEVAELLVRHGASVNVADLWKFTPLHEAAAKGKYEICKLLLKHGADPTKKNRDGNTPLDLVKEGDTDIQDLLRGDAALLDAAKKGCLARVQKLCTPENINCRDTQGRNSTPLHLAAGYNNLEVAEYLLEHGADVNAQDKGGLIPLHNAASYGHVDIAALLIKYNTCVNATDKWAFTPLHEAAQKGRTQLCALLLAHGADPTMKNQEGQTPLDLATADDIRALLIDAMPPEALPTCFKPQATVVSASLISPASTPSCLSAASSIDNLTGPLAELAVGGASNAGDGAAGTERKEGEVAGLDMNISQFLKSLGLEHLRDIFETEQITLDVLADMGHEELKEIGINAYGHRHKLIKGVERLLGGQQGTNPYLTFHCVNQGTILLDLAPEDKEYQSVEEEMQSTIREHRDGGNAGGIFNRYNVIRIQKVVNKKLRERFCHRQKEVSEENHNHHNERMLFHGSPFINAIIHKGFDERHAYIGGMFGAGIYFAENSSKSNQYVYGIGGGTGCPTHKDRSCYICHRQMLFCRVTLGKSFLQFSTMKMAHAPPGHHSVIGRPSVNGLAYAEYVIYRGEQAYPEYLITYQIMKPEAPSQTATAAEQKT

[6] = target: Tankyrase 1/2 (Homo sapiens) (UniProt Q9H2K2+O95271); test: Inhibition of tankyrase in human DLD1 cells assessed as reduction in Wnt activity at 10 uM after 24 hrs by TCF-luciferase reporter gene assay; assay type: cell-based; conditions: DLD-1
Sequence of Tankyrase 1/2 (Homo sapiens) (Q9H2K2 whole entry, looked up, one chain of several): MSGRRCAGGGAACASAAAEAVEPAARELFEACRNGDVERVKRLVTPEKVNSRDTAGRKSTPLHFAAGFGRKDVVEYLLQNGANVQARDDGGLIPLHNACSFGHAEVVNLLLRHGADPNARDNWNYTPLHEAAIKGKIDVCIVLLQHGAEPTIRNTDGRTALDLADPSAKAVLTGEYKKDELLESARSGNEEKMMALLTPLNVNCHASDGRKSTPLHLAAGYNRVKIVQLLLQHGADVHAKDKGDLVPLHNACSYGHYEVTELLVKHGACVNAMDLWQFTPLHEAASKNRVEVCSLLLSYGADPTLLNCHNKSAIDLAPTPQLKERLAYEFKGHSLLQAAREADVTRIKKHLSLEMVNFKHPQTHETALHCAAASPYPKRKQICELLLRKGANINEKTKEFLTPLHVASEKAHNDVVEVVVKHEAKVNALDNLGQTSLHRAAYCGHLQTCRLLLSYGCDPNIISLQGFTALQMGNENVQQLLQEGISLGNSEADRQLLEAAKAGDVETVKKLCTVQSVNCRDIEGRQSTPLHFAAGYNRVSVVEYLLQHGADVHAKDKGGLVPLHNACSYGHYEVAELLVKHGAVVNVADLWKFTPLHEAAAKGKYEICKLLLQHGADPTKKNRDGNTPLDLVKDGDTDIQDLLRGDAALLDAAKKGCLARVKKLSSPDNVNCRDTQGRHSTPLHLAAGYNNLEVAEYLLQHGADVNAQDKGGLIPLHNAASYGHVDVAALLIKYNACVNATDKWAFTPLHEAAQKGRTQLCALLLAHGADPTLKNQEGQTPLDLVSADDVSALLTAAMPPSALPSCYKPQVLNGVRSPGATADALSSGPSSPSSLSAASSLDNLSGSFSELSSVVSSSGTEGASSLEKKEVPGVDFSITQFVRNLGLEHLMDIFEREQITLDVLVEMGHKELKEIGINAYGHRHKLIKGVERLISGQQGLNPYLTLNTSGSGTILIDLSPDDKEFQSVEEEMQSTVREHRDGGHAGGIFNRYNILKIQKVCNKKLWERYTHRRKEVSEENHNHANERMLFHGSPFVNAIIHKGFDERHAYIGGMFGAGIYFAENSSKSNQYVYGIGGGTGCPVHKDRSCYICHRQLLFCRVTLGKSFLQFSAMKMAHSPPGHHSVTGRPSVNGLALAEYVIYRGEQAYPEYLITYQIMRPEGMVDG
How it was run: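 DLD-1 cells were transduced with a TOP-TCF firefly luciferase lentivirus plus a renilla luciferase lentivirus (1:20), with renilla used to normalise for infection efficiency. Compound was tested at 10 μM for 24 h, with DMSO as the negative control. Cells were then lysed for dual-luciferase read-out, and activity was taken as the TOP/RL ratio. Data are the average of at least three separate experiments ± SD.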

Sequence of Poly [ADP-ribose] polymerase 2 (Homo sapiens) (Q9UGN5 whole entry): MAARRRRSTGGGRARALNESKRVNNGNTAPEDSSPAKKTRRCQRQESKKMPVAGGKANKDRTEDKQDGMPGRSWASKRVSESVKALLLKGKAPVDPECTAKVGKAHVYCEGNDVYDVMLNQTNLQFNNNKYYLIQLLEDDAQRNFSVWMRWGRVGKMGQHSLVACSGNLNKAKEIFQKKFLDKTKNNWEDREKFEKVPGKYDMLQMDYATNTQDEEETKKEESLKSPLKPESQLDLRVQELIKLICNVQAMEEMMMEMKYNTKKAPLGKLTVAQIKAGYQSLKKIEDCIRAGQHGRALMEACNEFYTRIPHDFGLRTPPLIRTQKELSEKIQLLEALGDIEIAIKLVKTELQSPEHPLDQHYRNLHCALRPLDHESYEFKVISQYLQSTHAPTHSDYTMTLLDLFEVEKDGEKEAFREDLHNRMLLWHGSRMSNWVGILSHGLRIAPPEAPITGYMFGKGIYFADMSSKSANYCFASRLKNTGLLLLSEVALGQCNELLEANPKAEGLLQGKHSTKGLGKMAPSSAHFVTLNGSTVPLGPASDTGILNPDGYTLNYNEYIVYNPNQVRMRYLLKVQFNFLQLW

| Structure (SMILES) | inhibition [1] [%] | logD [2] | inhibition [3] [%] | inhibition [4] [%] | IC50 [5] [nM] | inhibition [6] [%] |
| --- | --- | --- | --- | --- | --- | --- |
| Oc1cc(-c2ccccc2)c2ccccc2n1 | 3 | 3.03 |  |  |  |  |
| O=c1[nH]c2cc(O)ccc2c2c1sc1ccccc12 | 64 | 3.43 |  |  |  |  |
| O=c1[nH]c(-c2ccccc2)nc2c1sc1ccccc12 | 0 | 3.62 |  |  |  |  |
| O=c1[nH]c(C2CCCCC2)nc2c1sc1ccccc12 | 14 | 3.89 |  |  |  |  |
| O=c1[nH]c2ccccc2c2c1sc1ccc(O)cc12 | 93 | 3.44 |  |  |  |  |
| COc1cccc(/C=C/C(=O)O)c1 |  |  | 17 |  |  |  |
| O=c1[nH]c2ccccc2c2ccsc12 | 91 | 2.65 |  |  |  |  |
| Oc1nc(-c2ccc(C(F)(F)F)cc2)nc2c1CSCC2 |  |  |  | 100 |  |  |
| O=c1[nH]ccc2c1sc1ccccc12 | 34 | 3.62 |  |  |  |  |
| O=c1[nH]c(-c2ccccc2)cc2ccsc12 | 26 | 2.53 |  |  |  |  |
| Cc1ccc(-c2nc3c(sc4ccccc43)c(=O)[nH]2)cc1 | 4 | 4.13 |  |  | 19.4 |  |
| COc1ccc2sc3c(O)nc4ccccc4c3c2c1 | 17 | 3.59 |  |  |  | 21 |
| COc1ccc2c(c1)nc(O)c1sc3ccccc3c12 | 27 | 3.59 |  |  |  | 37 |
| O=c1[nH]ccc2ccsc12 | 24 | 1.24 |  |  |  |  |
| COc1ccc2c(c1)[nH]c(=O)c1sc3ccc(OC)cc3c12 | 12 | 3.43 |  |  |  |  |
| O=c1[nH]c(-c2ccccc2)cc2c1sc1ccccc12 | 11 | 3.63 |  |  | 181 |  |
| O=c1[nH]c2ccccc2c2c1sc1ccccc12 | 14 | 3.75 |  |  | 90 |  |
| O=c1[nH]c(-c2ccccc2)nc2c3c(sc12)CCCC3 | 11 | 4.11 |  |  |  |  |
| O=c1[nH]c(-c2cccs2)nc2c1sc1ccccc12 | 9 | 3.52 |  |  |  |  |
